Data taken from paper PMC9071996 (RSC Advances, 2019).

Tests used:
MDA-MB-231 cells [1] = assay: Mitochondrial membrane potential assay; type: cell-based, human; details: 72 h, control 3.9%
Outline: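 Mitochondrial membrane potential measured by flow cytometry in MDA-MB-231 cells after 72 h with test compound at 2.5, 5 or 10 μM, against an untreated control. Red and green fluorescent populations were quantified. The green-fluorescent fraction was taken as cells with collapsed ΔΨm.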

RPMI-8226 cells = assay: MTS cytotoxicity assay, RPMI-8226; type: cell-based; details: Homo sapiens, RPMI-8226, 72 h, read-out: IC50 (μM) RPMI-8226
Outline: (§1)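 MTS viability assay in A549, MDA-MB-231 and RPMI-8226 human cancer cells. All compounds were first screened at 10 and 50 μM. Compounds that crossed a set viability threshold in this screen went on to IC50 determination.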

MDA-MB-231 cells [2] = assay: Annexin V-APC/7-AAD apoptosis assay; type: cell-based, human; details: 72 h, control 1.98%
Outline: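 MDA-MB-231 cells exposed to test compound at 2.5, 5 or 10 μM for 72 h, with untreated cells as control. Cells then double-stained with Annexin V-APC and 7-AAD and analysed by flow cytometry. Annexin V+/7-AAD− cells scored as early apoptotic. 7-AAD-positive Annexin V+ cells scored as late apoptotic. Results shown as dot-plot quadrants and a histogram.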

MDA-MB-231 cells [3] = assay: Intracellular ROS level; type: cell-based, human
A549 cells = assay: MTS cytotoxicity assay, A549; type: cell-based; details: Homo sapiens, A549, 72 h, read-out: IC50 (μM) A549
Outline: as §1

MDA-MB-231 cells [4] = assay: Cell cycle assay; type: cell-based, human; details: 72 h, control 56.86%
Outline: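 Test compound applied to MDA-MB-231 cells at 2.5, 5 and 10 μM for 72 h. Cells stained with propidium iodide, and DNA content measured by flow cytometry. Percentages of cells in each cell-cycle phase were calculated against an untreated control.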

GES-1 cells = assay: MTS cytotoxicity assay, normal GES-1 cells; type: cell-based; details: Homo sapiens, GES1, 72 h, read-out: IC50 (μM) GES-1
MDA-MB-231 cells [5] = assay: Western blot of apoptosis related proteins; type: cell-based, human; details: 2.5, 5 and 10 μM, 72 h, vs control
Outline: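 Western blot on lysates of MDA-MB-231 cells treated for 72 h with test compound at 2.5, 5 and 10 μM, compared with untreated control. Proteins probed: Bcl-2, Bax, cytochrome C and caspase-3. β-actin served as internal reference, and band levels were analysed statistically.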

MDA-MB-231 cells [6] = assay: MTS cytotoxicity assay, MDA-MB-231; type: cell-based; details: Homo sapiens, MDA-MB-231, 72 h, read-out: IC50 (μM) MBA-MD-231
Outline: as §1

CC12CCC(c3c(-c4ccc(Cl)cc4)nc(N)nc31)C2(C)C (stereo not drawn) [Compound 3f, 4-(4-Chlorophenyl)-8,9,9-trimethyl-5,6,7,8-tetrahydro-5,8-methanoquinazolin-2-amine]
Percentage (%) green fluorescence (cells with a collapsed ΔΨm) (MDA-MB-231 cells [1]; 2.5 μM): 10.4%
Percentage (%) green fluorescence (cells with a collapsed ΔΨm) (MDA-MB-231 cells [1]; 5 μM): 33.6%
Percentage (%) green fluorescence (cells with a collapsed ΔΨm) (MDA-MB-231 cells [1]; 10 μM): 53.2%
IC50 (RPMI-8226 cells): 8.64 ± 0.24 µM
Apoptosis rate (%) (total early and late) (MDA-MB-231 cells [2]; 2.5 μM): 9.47%
Apoptosis rate (%) (total early and late) (MDA-MB-231 cells [2]; 10 μM): 57.9%
level of ROS (DCFH-DA positive cells) (MDA-MB-231 cells [3]; 10.0 μM, 72 h, control 5.13%): 63.4%
increase of ROS level in comparison to the control group (MDA-MB-231 cells [3]; 10 μM, 63.4% vs control 5.13%): ~12 times
IC50 (A549 cells): 7.65 ± 0.21 µM
percentage of cells in G0/G1 phase (MDA-MB-231 cells [4]; 2.5 μM): 64.89%
percentage of cells in G0/G1 phase (MDA-MB-231 cells [4]; 5 μM): 78.02%
percentage of cells in G0/G1 phase (MDA-MB-231 cells [4]; 10 μM): 81.72%
IC50 (GES-1 cells): > 50 µM
expression of anti-apoptosis protein Bcl-2 (MDA-MB-231 cells [5]): downregulated dose-dependently
expression of caspase-3 (MDA-MB-231 cells [5]): upregulation
expression of cytochrome C (MDA-MB-231 cells [5]): upregulation
expression of pro-apoptotic protein Bax (MDA-MB-231 cells [5]): up-regulated
IC50 (MDA-MB-231 cells [6]): 5 ± 0.14 µM
